An excerpt weighted towards active compounds, which were near 2.5% of everything screened.
Platelet DG rel – platelet dense granule release activity | inhibition, %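 (compounds screened at 7.5 µM in platelet-rich plasma)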 | actives 0.22% (n = 300,000) | human platelet-rich plasma, SFLLRN dense granule ATP release, luminescence;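 active = mean replicate score, as percent of positive control, at or above 50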
TRPC4 agonist – TRPC4 (mouse) channel activation; Q9QUQ5; HEK293 TRPC4beta/mu-opioid, Fluo4 calcium fluorescence; active compounds read high; actives 0.49% (n = 310,000); AID 2237; B-score at 10 µM;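 active = B-score above 5 SD of library B-scores, and initial fluorescence ratio not above library mean plus 5 SD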;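 note: positive B-score marks a calcium rise read as TRPC4 activation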
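Assay system: HEK293 stable line with TRPC4beta plus mu-opioid receptor. Times: dye 45 min RT, read 110 s. Measured by: kinetic Fluo4 calcium fluorescence. Measure: B score of integrated ratio. Controls: assay buffer as low control, maximal DAMGO as high control.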
TRPC4 inh – inhibitors of mouse TRPC4 channel; HEK293 TRPC4beta/mu-opioid, DAMGO-evoked Fluo4 calcium flux; active compounds read low; actives 0.39% (n = 300,000); Q9QUQ5; B-score at 10 µM; AID 2247;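 active = B-score over 3 SD under the library average, no early fluorescence shift, positive overall ratio signal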
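material = TRPC4beta/mu-opioid receptor HEK293 cell line | probe or stimulus = sequential submaximal and maximal DAMGO stimulation | compound dosing = one concentration per compound | measured by = Fluo4 Ca2+ flux fluorescence | evaluation = integrated fluorescence ratio relative to baseline, converted to per-well B score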
TRPC6 act – activates the mouse TRPC6 cation channel. B-score at 10 µM. HEK293-TRPC6 membrane potential dye fluorescence; active compounds read high. actives 0.13% (n = 310,000). Q61143. AID 2550;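 active = B-score of the integrated fluorescence ratio above library mean plus 3 SD, and starting fluorescence ratio within library mean plus 5 SD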;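 note: higher score means more depolarization so channel activation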
TRPC6 inh – mouse TRPC6 channel inhibition. Q61143. HEK293-TRPC6, membrane potential dye, ACh-evoked depolarization; active compounds read low. B-score at 10 µM. actives 1.1% (n = 310,000). AID 2553;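 active = B-score under library mean minus 3 SD, initial fluorescence not abnormally high, positive integrated signal ratio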;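 note: B-score derived from integrated fluorescence ratio over the kinetic read; more negative B-score means stronger inhibition of depolarization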
TRPC4 PAM – TRPC4 (mouse) allosteric potentiation | Q9QUQ5 | HEK293 TRPC4beta/mu-opioid, DAMGO EC20, Fluo-4 Ca2+ flux; active compounds read high | B-score at 10 µM | actives 0.42% (n = 310,000) | AID 2227;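 active = B-score of calcium response area above 5 SD of library B-scores, with initial fluorescence ratio within 5 SD of library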
Each line names hits and unclear results; the compound was inactive in the other large screens.

COc1ccc(-c2cn(-c3ccc(Cl)cc3)c3[n+]2CCCCC3)cc1	none
COc1ccc(S(=O)(=O)NCC(c2cccnc2)N2CCN(C)CC2)cc1C (configuration not stated)	Platelet DG rel 74
COc1ccc(-c2cc(C#N)nc(N3CCN(C)CC3)n2)cc1	none
Cc1oc(-c2cccs2)nc1CS(=O)CC(=O)NCCCN1CC(C)CC(C)C1 (configuration not stated)	none
COC(=O)C1=C(C)N=c2s/c(=C3\C(=O)Nc4ccccc43)c(=O)n2C1c1ccccc1 (configuration not stated)	TRPC6 inh -5.9
CCn1c(SCC(=O)NCC(=O)Nc2ccc(F)cc2)nnc1-c1ccncc1	none
COc1ccccc1N1CC(C)(C)C(=O)N(C(=O)c2ccc(Cl)cc2)C1=S	none
O=C(O)/C=C/c1cn(-c2ccccc2)nc1-c1ccc(-c2ccc([N+](=O)[O-])cc2)o1	none
COc1ccc(N2C(=O)/C(=C/c3ccc([N+](=O)[O-])cc3)N=C2C)cc1	none
O=C(Nc1ccc([N+](=O)[O-])cn1)C1CCCCC1	TRPC4 PAM 22
Cc1oc(-c2ccc(Cl)cc2)nc1CN1CCC(C(=O)NCc2cccs2)CC1	TRPC4 inh -6
C=CCOc1ccc(Br)cc1CNCC	none
COc1ccc(CNC(=O)C2=CC(c3ccc(OC)c(OC)c3)=NS(=O)(=O)N2C)cc1	none
OC(c1ccccc1)(C1CCCCC1)C(CN1CCOCC1)c1ccccc1 (configuration not stated)	none
COC(=O)c1cc(Nc2cc(C)c3c(O)cccc3n2)cc(C(=O)OC)c1	none
CCc1ccc(NC(=S)Nc2cccc3cnccc23)cc1	none
COC(=O)c1ccc2c(CCO)c[nH]c2c1	none
O=C(CNC(=O)c1cccs1)Nc1ccc2c(c1)OCCO2	none
CCCOc1ccc(NC(=O)CC2C(=O)N(CC)C(=S)N2CCNC(C)=O)cc1 (configuration not stated)	none
O=C(NCCC(=O)N1CCc2ccccc21)c1ccccc1Cl	none
Cc1cc(N2CCC(C)CC2)nc(NCc2ccccc2)n1	TRPC4 inh -6, TRPC4 PAM 16
Cc1ccn2cc(-c3ccc4c(c3)NC(=O)CO4)nc2c1	none
CCOP(=O)(OCC)c1nc(-c2cccc([N+](=O)[O-])c2)oc1N1CCCCC1	none
COc1ccc(-c2cc(C(F)(F)F)nc(N3CCN(C)CC3)n2)cc1	TRPC4 PAM 15
CCCn1c(Nc2ccccc2C)nc2ccccc21	TRPC4 inh -5
COc1ccc(C)cc1N(C(=O)c1snc(C(N)=O)c1N)C(C(=O)NC1CCCC1)c1ccc(F)cc1 (configuration not stated)	TRPC4 inh -11
Cc1cc(NC(=O)CSCC(=O)OC(C)C(=O)c2cc(C)c(C)cc2C)no1 (configuration not stated)	TRPC4 inh -6
Cc1cc(C)c(S(=O)(=O)NCCCn2ccnc2)c(C)c1	TRPC4 agonist 68
Fc1ccc(N2CCN(Cc3nnc(-c4ccccc4)o3)CC2)cc1	none
Cn1c(N=Nc2ccccc2)nc2ccccc21	Platelet DG rel 72
CN(Cc1ccon1)C(=O)C1CCC(=O)N(CCc2ccc(Cl)cc2)C1 (configuration not stated)	none
CCCc1nc(SC2CCCC2)c2c(=O)n(C)c(=O)n(C)c2n1	TRPC4 inh -5
Fc1ccc(-c2nnc(CN3CCN(c4ncc(C(F)(F)F)cc4Cl)CC3)o2)cc1	TRPC4 agonist 109
CCCCn1c(N)c(N(CCOC)C(=O)c2cc(S(=O)(=O)N3CCCCC3)ccc2C)c(=O)[nH]c1=O	none
Nc1nc(F)nc2c1ncn2[C@@H]1O[C@H](CO)[C@@H](O)[C@@H]1O	none
COc1ccccc1C(CCNCc1ccc(N(C)C)cc1)c1ccc(OC(C)C)cc1 (configuration not stated)	TRPC4 agonist 47
CCOC(=O)c1c(C)n(-c2ccccc2)c2ccc(O)cc12	none
COc1ccc(NC2c3ccccc3C(=O)N2Cc2ccc3c(c2)OCO3)cc1 (configuration not stated)	none
O=C1CCCc2nc(N3CCN(C(c4ccccc4)c4ccccc4)CC3)ncc21	TRPC4 agonist 43
O=C(c1cccc(C(F)(F)F)c1)N1CCc2c([nH]c3ccccc23)C1C(F)(F)F (configuration not stated)	none
CCOC(=O)C1CCCN(C(=O)CCn2nnnc2CN2CCOCC2)C1 (configuration not stated)	TRPC4 PAM 10
Cc1ccc(C2c3c(C)nn(-c4ccc([N+](=O)[O-])cc4)c3N=C3C(=O)Nc4ccccc4N32)cc1 (configuration not stated)	TRPC6 inh -5.28
CC(C)OCCCN(C)C1CCN(S(=O)(=O)c2ccc(-c3cc(C(F)(F)F)no3)s2)CC1	none
Cc1ccc(OCc2ccc(C(=O)Nc3nc4ccccc4n3C)o2)c([N+](=O)[O-])c1	none
Nc1ncnc2c1ncn2C1OC(CO)C(O)C1O (configuration not stated)	Platelet DG rel 96
Cc1cccc(CN2CCN(Cc3cccc(-n4cccn4)c3)CC2CCO)n1 (configuration not stated)	none
O=C(NC1CCN(Cc2ccccc2)CC1)c1cccc(S(=O)(=O)Nc2ccc(Br)cc2)c1	none
Cc1[nH]nc(N)c1N=Nc1ccc(Br)cc1	TRPC6 inh -5.58
O=C(CSc1nnc(CNC(=O)c2cccs2)o1)Nc1ccc(Br)cc1	none
CN(C(=O)c1nn(C)c2c1CSc1ccccc1-2)c1ccccc1Cl	none
Cc1ccc(Oc2ccccc2NC(=O)CSCC(=O)Nc2cc(C)on2)cc1	TRPC4 inh -6
COc1ccc(N2CCN(Cc3nc4ccccc4n3C)CC2)cc1	TRPC4 agonist 124
O=[N+]([O-])c1ccc(CN2CCN(Cc3c[nH]c4ccccc34)CC2)cc1	TRPC4 inh -6
O=[N+]([O-])c1ccc(N2CCCC2)nc1N1CCCC1	TRPC4 agonist 144
Nc1ccc(-c2nc3ccccc3[nH]2)cc1	none
Cc1cc(Nc2ncc(Cl)cc2Cl)n(-c2ccccc2C)n1	TRPC4 inh -7
COC(=O)C1CCN(Cc2cn(-c3ccccc3)nc2-c2ccc3c(c2)OCO3)CC1	TRPC4 agonist 83
CCOc1ccccc1N(CC(=O)N1CCOCC1)S(=O)(=O)c1ccc(SC)cc1	TRPC4 agonist 175
Cc1ccccc1NC(=S)c1ccc2ccccc2n1	Platelet DG rel 54
Cn1cc(-c2nc3ccccc3[nH]2)c2ccccc21	TRPC4 inh -6

Assay outcomes deposited in PubChem BioAssay by several laboratories.
